Source: ChEMBL document CHEMBL2177043, “HIV-1 X4 activities of polycationic "viologen" based dendrimers by interaction with the chemokine receptor CXCR4: study of structure-activity relationship” (J Med Chem, 2012)
Active and inactive are the calls of the source. The calls are words filed in the database; no cut-off is given here.

What was measured:
[1] = target: T1, C-X-C chemokine receptor type 4 (Homo sapiens, UniProt P61073); test: Inhibition of CXCL-12'AF647 binding to CXCR4 in human SUPT1 cells incubated for 15 mins by FACS; assay type: cell-based
Outline: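 SupT1 cells (high CXCR4) washed, then incubated 15 min at room temperature with compounds at varied concentrations in HBSS containing 20 mM HEPES and 0.2% BSA, pH 7.4. CXCL12-AF647 added at 25 ng/mL final for 30 min at room temperature. Cells washed, fixed in 1% paraformaldehyde, and read by flow cytometry on FL4.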

[2] = target: T2, C-C chemokine receptor type 5 (Homo sapiens, UniProt P51681); test: Antagonist activity against CCR5 expressed in U87.CD4.CCR5 cells assessed as inhibition of CCL3L1-induced calcium signaling incubated for 10 mins by FLIPR
[3] = target: T1, C-X-C chemokine receptor type 4; test: Inhibition of anti-CXCR4 mAbs clone 173 binding to CXCR4 in human SUPT1 cells incubated for 30 mins by FACS
[4] = target: T1, C-X-C chemokine receptor type 4; test: Antagonist activity against CXCR4 expressed in U87.CD.CXCR4 cells assessed as inhibition of CXCL12-induced calcium signaling incubated for 10 mins by FLIPR; assay type: functional, cell-based
Outline: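 U87.CD4.CXCR4 cells seeded at 2 × 10⁴/well on 0.2% gelatin the day before, loaded with 4 μM Fluo-3 AM for 45 min at 37 °C, washed, then preincubated with compounds at varied concentrations in assay buffer for 10 min at 37 °C. Challenged with 25 ng/mL CXCL12; Ca²⁺ flux followed over time by FLIPR.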

[5] = tested on: Human immunodeficiency virus 1; test: Antiviral activity against X4 HIV1 NL4.3 infected in human PBMC assessed as inhibition of viral replication pre-incubated for 30 mins measured 5 days post infection by MTT assay; assay type: functional, organism-based; conditions: Human immunodeficiency virus 1, NL4.3
Outline: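 Human PBMC infected with HIV-1 NL4.3. IC₅₀ is the concentration inhibiting viral replication by 50%, averaged over two independent experiments. Cytotoxicity (CC₅₀, 50% loss of PBMC viability) evaluated in the same assay.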

[6] = target: T1, C-X-C chemokine receptor type 4; test: Inhibition of anti-CXCR4 mAbs clone 1D9 binding to CXCR4 in human SUPT1 cells incubated for 30 mins by FACS
[7] = target: T2, C-C chemokine receptor type 5; test: Agonist activity against CCR5 expressed in U87.CD4.CCR5 cells assessed as stimulation of calcium signaling incubated for 10 mins by FLIPR
[8] = tested on: Human immunodeficiency virus 1; test: Antiviral activity against X4 HIV1 NL4.3 infected in human MT4 cells assessed as inhibition of viral replication pre-incubated for 30 mins […]; assay type: functional, organism-based; conditions: Human immunodeficiency virus 1, NL4.3, MT4
[9] = target: T2, C-C chemokine receptor type 5; test: Antagonist activity against CCR5 expressed in U87.CD4.CCR5 cells assessed as inhibition of CCL3L1-induced calcium signaling incubated for 10 mins by FLIPR; assay type: functional, cell-based
Outline: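 U87.CD4.CCR5 cells seeded at 2 × 10⁴/well on 0.2% gelatin the day before, loaded with 4 μM Fluo-3 AM for 45 min at 37 °C, washed, then preincubated with compounds at varied concentrations in assay buffer for 10 min at 37 °C. Stimulated with 10 ng/mL LD78β (CCL3L1); Ca²⁺ flux recorded by FLIPR.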

[10] = target: T1, C-X-C chemokine receptor type 4; test: Agonist activity against CXCR4 expressed in U87.CD.CXCR4 cells assessed as stimulation of calcium signaling incubated for 10 mins by FLIPR; assay type: functional, cell-based
Outline: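 U87.CD4 cells stably carrying CXCR4 or CCR5, trypsinized and seeded at 2 × 10⁴ cells/well on 0.2% gelatin the day before. Loaded with Fluo-3 AM (4 μM, 45 min, 37 °C), washed, then exposed to test agents alone at varied concentrations in assay buffer for 10 min at 37 °C. Cytosolic Ca²⁺ rise monitored over time by FLIPR to detect any agonist-triggered signal.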

[11] = target: T1, C-X-C chemokine receptor type 4; test: Inhibition of anti-CXCR4 mAbs clone 12G5 binding to CXCR4 in human SUPT1 cells incubated for 30 mins by FACS
[12] = Cytotoxicity against human PBMC cells by MTT assay; assay type: cell-based
[13] = Cytotoxicity against human MT4 cells by MTT assay; assay type: cell-based

T2 sequence (P51681 whole entry, looked up): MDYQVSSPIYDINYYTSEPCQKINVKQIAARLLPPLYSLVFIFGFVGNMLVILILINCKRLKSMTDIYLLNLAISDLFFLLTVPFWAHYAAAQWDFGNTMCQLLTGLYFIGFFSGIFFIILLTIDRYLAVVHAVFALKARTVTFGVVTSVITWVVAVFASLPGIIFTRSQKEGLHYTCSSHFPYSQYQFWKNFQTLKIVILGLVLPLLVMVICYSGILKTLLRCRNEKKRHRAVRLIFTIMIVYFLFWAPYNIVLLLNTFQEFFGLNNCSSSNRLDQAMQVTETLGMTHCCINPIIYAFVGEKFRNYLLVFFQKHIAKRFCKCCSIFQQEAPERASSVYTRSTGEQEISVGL
T1 sequence (P61073 whole entry): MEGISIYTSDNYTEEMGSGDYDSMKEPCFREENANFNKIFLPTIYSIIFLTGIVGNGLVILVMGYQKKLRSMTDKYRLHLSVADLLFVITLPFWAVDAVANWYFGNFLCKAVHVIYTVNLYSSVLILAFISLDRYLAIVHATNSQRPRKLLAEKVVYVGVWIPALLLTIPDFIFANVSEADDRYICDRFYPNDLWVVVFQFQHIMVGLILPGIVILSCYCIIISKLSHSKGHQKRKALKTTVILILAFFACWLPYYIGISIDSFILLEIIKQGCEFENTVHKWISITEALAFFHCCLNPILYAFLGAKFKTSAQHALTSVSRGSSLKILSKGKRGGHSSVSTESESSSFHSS

For `Cc1cn(CCC[n+]2ccc(-c3cc[n+](Cc4cc(C[n+]5ccc(-c6cc[n+](CCCn7cc(C)c(=O)[nH]c7=O)cc6)cc5)cc(C[n+]5ccc(-c6cc[n+](Cc7cc(C[n+]8ccc(-c9cc[n+](Cc%10cc(C[n+]%11ccc(-c%12cc[n+](CCCn%13cc(C)c(=O)[nH]c%13=O)cc%12)cc%11)cc(C[n+]%11ccc(-c%12cc[n+](CCCn%13cc(C)c(=O)[nH]c%13=O)cc%12)cc%11)c%10)cc9)cc8)cc(C[n+]8ccc(-c9cc[n+](Cc%10cc(C[n+]%11ccc(-c%12cc[n+](Cc%13cc(C[n+]%14ccc(-c%15cc[n+](Cc%16cc(C[n+]%17ccc(-c%18cc[n+](CCCn%19cc(C)c(=O)[nH]c%19=O)cc%18)cc%17)cc(C[n+]%17ccc(-c%18cc[n+](CCCn%19cc(C)c(=O)[nH]c%19=O)cc%18)cc%17)c%16)cc%15)cc%14)cc(C[n+]%14ccc(-c%15cc[n+](Cc%16cc(C[n+]%17ccc(-c%18cc[n+](CCCn%19cc(C)c(=O)[nH]c%19=O)cc%18)cc%17)cc(C[n+]%17ccc(-c%18cc[n+](CCCn%19cc(C)c(=O)[nH]c%19=O)cc%18)cc%17)c%16)cc%15)cc%14)c%13)cc%12)cc%11)cc(C[n+]%11ccc(-c%12cc[n+](Cc%13cc(C[n+]%14ccc(-c%15cc[n+](Cc%16cc(C[n+]%17ccc(-c%18cc[n+](CCCn%19cc(C)c(=O)[nH]c%19=O)cc%18)cc%17)cc(C[n+]%17ccc(-c%18cc[n+](CCCn%19cc(C)c(=O)[nH]c%19=O)cc%18)cc%17)c%16)cc%15)cc%14)cc(C[n+]%14ccc(-c%15cc[n+](Cc%16cc(C[n+]%17ccc(-c%18cc[n+](CCCn%19cc(C)c(=O)[nH]c%19=O)cc%18)cc%17)cc(C[n+]%17ccc(-c%18cc[n+](CCCn%19cc(C)c(=O)[nH]c%19=O)cc%18)cc%17)c%16)cc%15)cc%14)c%13)cc%12)cc%11)c%10)cc9)cc8)c7)cc6)cc5)c4)cc3)cc2)c(=O)[nH]c1=O.F[P-](F)(F)(F)(F)F.F[P-](F)(F)(F)(F)F.F[P-](F)(F)(F)(F)F.F[P-](F)(F)(F)(F)F.F[P-](F)(F)(F)(F)F.F[P-](F)(F)(F)(F)F.F[P-](F)(F)(F)(F)F.F[P-](F)(F)(F)(F)F.F[P-](F)(F)(F)(F)F.F[P-](F)(F)(F)(F)F.F[P-](F)(F)(F)(F)F.F[P-](F)(F)(F)(F)F.F[P-](F)(F)(F)(F)F.F[P-](F)(F)(F)(F)F.F[P-](F)(F)(F)(F)F.F[P-](F)(F)(F)(F)F.F[P-](F)(F)(F)(F)F.F[P-](F)(F)(F)(F)F.F[P-](F)(F)(F)(F)F.F[P-](F)(F)(F)(F)F.F[P-](F)(F)(F)(F)F.F[P-](F)(F)(F)(F)F.F[P-](F)(F)(F)(F)F.F[P-](F)(F)(F)(F)F.F[P-](F)(F)(F)(F)F.F[P-](F)(F)(F)(F)F.F[P-](F)(F)(F)(F)F.F[P-](F)(F)(F)(F)F.F[P-](F)(F)(F)(F)F.F[P-](F)(F)(F)(F)F.F[P-](F)(F)(F)(F)F.F[P-](F)(F)(F)(F)F.F[P-](F)(F)(F)(F)F.F[P-](F)(F)(F)(F)F.F[P-](F)(F)(F)(F)F.F[P-](F)(F)(F)(F)F.F[P-](F)(F)(F)(F)F.F[P-](F)(F)(F)(F)F.F[P-](F)(F)(F)(F)F.F[P-](F)(F)(F)(F)F.F[P-](F)(F)(F)(F)F.F[P-](F)(F)(F)(F)F`, the IC50 [1] was 124 nM, the inhibition [2] was “Dose-dependent effect” and the IC50 [3] was 191 nM. The inhibition [3] was “Dose-dependent effect”, the IC50 [4] was 38.3 nM and the inhibition [4] was “Dose-dependent effect”. For the same molecule, the IC50 [5] was 2.32 µg/mL, the IC50 [6] was 233 nM and the inhibition [6] was “Dose-dependent effect”. For the same molecule, the Activity [7] was “inactive”, the IC50 [8] was 1.5 µg/mL and the IC50 [9] was 1.75 µM. The Activity [10] was “inactive”, the IC50 [11] was 178 nM and the inhibition [11] was “Dose-dependent effect”. It also gave a CC50 [12] of 20 µg/mL and a CC50 [13] of 9 µg/mL.

For `CC[n+]1ccc(-c2cc[n+](Cc3cc(C[n+]4ccc(-c5cc[n+](CC)cc5)cc4)cc(C[n+]4ccc(-c5cc[n+](Cc6cc(C[n+]7ccc(-c8cc[n+](Cc9cc(C[n+]%10ccc(-c%11cc[n+](CC)cc%11)cc%10)cc(C[n+]%10ccc(-c%11cc[n+](CC)cc%11)cc%10)c9)cc8)cc7)cc(C[n+]7ccc(-c8cc[n+](Cc9cc(C[n+]%10ccc(-c%11cc[n+](CC)cc%11)cc%10)cc(C[n+]%10ccc(-c%11cc[n+](CC)cc%11)cc%10)c9)cc8)cc7)c6)cc5)cc4)c3)cc2)cc1.F[P-](F)(F)(F)(F)F.F[P-](F)(F)(F)(F)F.F[P-](F)(F)(F)(F)F.F[P-](F)(F)(F)(F)F.F[P-](F)(F)(F)(F)F.F[P-](F)(F)(F)(F)F.F[P-](F)(F)(F)(F)F.F[P-](F)(F)(F)(F)F.F[P-](F)(F)(F)(F)F.F[P-](F)(F)(F)(F)F.F[P-](F)(F)(F)(F)F.F[P-](F)(F)(F)(F)F.F[P-](F)(F)(F)(F)F.F[P-](F)(F)(F)(F)F.F[P-](F)(F)(F)(F)F.F[P-](F)(F)(F)(F)F.F[P-](F)(F)(F)(F)F.F[P-](F)(F)(F)(F)F`, the IC50 [1] was 309 nM, the inhibition [2] was “Dose-dependent effect” and the IC50 [3] was 378 nM. The inhibition [3] was “Dose-dependent effect”, the IC50 [4] was 294 nM and the inhibition [4] was “Dose-dependent effect”. The IC50 [5] was 0.34 µg/mL, the IC50 [6] was 464 nM and the inhibition [6] was “Dose-dependent effect”. For the same molecule, the Activity [7] was “inactive”, the IC50 [8] was 0.8 µg/mL and the IC50 [9] was 4.86 µM. For the same molecule, the Activity [10] was “inactive”, the IC50 [11] was 260 nM and the inhibition [11] was “Dose-dependent effect”. For the same molecule, the CC50 [12] was 20 µg/mL and the CC50 [13] was 11 µg/mL.
